# According to ChEMBL document CHEMBL1129728, “Structure-based design and synthesis of substituted 2-butanols as nonpeptidic inhibitors of HIV protease: secondary amide series” (J Med Chem, 1996):
# pIC50, pKi: −log10 of the molar value.
# Columns and labels:
# [1] = target: Human immunodeficiency virus type 1 protease (Human immunodeficiency virus 1) (UniProt Q72874); assay: Inhibitory activity against HIV-1 PR in HIV-1 infected CEM-SS cell lines; activity @ 10 uM; format: cell-based
# [2] = target: Human immunodeficiency virus type 1 protease (Human immunodeficiency virus 1) (UniProt Q72874); assay: (§1) Inhibitory activity against HIV PR in HIV-1 infected CEM-SS cell lines; format: cell-based; conditions: concentration not given here
# In short: (§2)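 Antiviral activity in HIV-1-infected CEM cells, read out by a cell viability assay run to a previously described method. Compounds were tested across a dose range, and the antiviral IC50 was taken from the dose-response curve.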
# [3] = target: T1, Human immunodeficiency virus type 1 protease (Human immunodeficiency virus 1, UniProt Q72874); assay: as §1; format: cell-based; in short: as §2
# [4] = target: T1, Human immunodeficiency virus type 1 protease; assay: as §1; format: cell-based; remark: listed apart in the source
# [5] = target: Human immunodeficiency virus type 1 protease (Human immunodeficiency virus 1) (UniProt Q72874); assay: Inhibitory activity against HIV PR in HIV-1 infected CEM-SS cell lines; activity @ 200 uM
# [6] = target: Human immunodeficiency virus type 1 protease (Human immunodeficiency virus 1) (UniProt Q72874); assay: Inhibitory activity against HIV-1 PR in HIV-1 infected CEM-SS cell lines; activity @ 10 uM
Compound,pIC50 [3],pKi [4],further results
CC(C)(C)NC(=O)c1ccccc1CC[C@H](O)CN1CCC[C@H]1C(=O)NC(C)(C)C,,,inhibition [1]: 10%
CC(C)(C)NC(=O)c1ccccc1CCC(O)CN1CCCCC1C(=O)NC(C)(C)C (stereo in doubt; 11),,,inhibition [2]: 20%
CC(C)(C)NC(=O)c1ccccc1SCC(O)Cc1ccc2ccccc2c1C(=O)NC(C)(C)C (stereo not drawn),4.60,,
CC(C)(C)NC(=O)c1ccccc1CCC(O)Cc1ccccc1C(=O)NC(C)(C)C (stereo not drawn),,4.62,
CC(C)N1CCC(CC(O)CCc2ccccc2C(=O)NC(C)(C)C)=C(C(=O)NC(C)(C)C)C1 (stereo not drawn),4.15,,
CC(C)(C)NC(=O)c1c(CC[C@H](O)Cc2ccc3ccccc3c2C(=O)NC(C)(C)C)ccc2ccccc12,,6.32,
CC(C)(C)NC(=O)c1c(CC[C@@H](O)Cc2ccc3ccccc3c2C(=O)NC(C)(C)C)ccc2ccccc12,,4.60,
CC(C)(C)NC(=O)c1ccccc1CC(O)CSc1ccccc1NC(=O)C(C)(C)C (stereo not drawn),< 3.70,,
CC(C)(C)NC(=O)c1ccccc1C#CC(O)Cc1ccccc1C(=O)NC(C)(C)C (stereo not drawn),3.70,,
CC(C)(C)NC(=O)c1ccccc1CCC(O)Cc1ccc2ccccc2c1C(=O)NC(C)(C)C (stereo not drawn),,5.66,
CC(C)(C)NC(=O)c1ccccc1/C=C/C(O)Cc1ccccc1C(=O)NC(C)(C)C (stereo not drawn),,,inhibition [5]: 40%
CC(C)(C)NC(=O)c1c(CCC(O)Cc2ccc3ccccc3c2C(=O)NC(C)(C)C)ccc2ccccc12 (stereo not drawn),,5.85,
CC(C)(C)NC(=O)c1ccccc1CCC(O)CN1CCCCC1C(=O)NC(C)(C)C (stereo in doubt; 12),,,inhibition [2]: 35%
CC(C)(C)NC(=O)c1cc(C(C)(C)C)ccc1CCC(O)Cc1ccc2ccccc2c1C(=O)NC(C)(C)C (stereo not drawn),,5.92,
CC(C)(C)NC(=O)c1ccccc1CC(O)CSc1ccccc1C(=O)NC(C)(C)C (stereo not drawn),,4.08,
CC(C)(C)NC(=O)c1ccccc1CC[C@@H](O)CN1CCC[C@H]1C(=O)NC(C)(C)C,,,inhibition [6]: 10%
CC(C)(C)NC(=O)c1cc(C(C)(C)C)ccc1CCC(O)Cc1ccc(C(C)(C)C)cc1C(=O)NC(C)(C)C (stereo not drawn),5.15,,
CC(C)(C)NC(=O)c1ccccc1SCC(O)c1ccccc1C(=O)NC(C)(C)C (stereo not drawn),< 3.70,,
